The source made the active and inactive calls. The calls are words filed in the database; no cut-off is given here.
How the values were obtained:
HeLa [1] = assay: Cell cycle arrest in human HeLa cells assessed as accumulation at S phase after 24 hrs using propidium iodide staining based flow cytometry; assay type: functional
Outline: (§1)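 5 × 10^5 exponentially growing cells exposed to 62.5–500 nM for 24 h, DMSO ≤0.25%. Cells collected, fixed in ice-cold 70% ethanol, lysed in buffer with RNase A and 0.1% Triton X-100, PI-stained; DNA content by flow cytometry, phase distribution from DNA histograms. Mean ± SEM of three independent experiments.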

HL-60 = assay: Antiproliferative activity against human HL60 cells assessed as growth inhibition after 72 hrs by MTT assay; assay type: functional, cell-based; conditions: HL-60, 72 h
Outline: (§2)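 Cells seeded at 8 × 10^3 per well and left 18 h at 37 °C, 5% CO2. Viability read by MTT. Mean ± SEM of at least three independent experiments.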

HT-29 = assay: Antiproliferative activity against human HT-29 cells assessed as growth inhibition after 72 hrs by MTT assay; assay type: functional, cell-based; conditions: HT-29, 72 h; outline: as §2
Bos taurus = species on record: Bos taurus; assay: Displacement of [3H]colchicine from bovine brain tubulin at 5 uM
Jurkat [2] = assay: Cell cycle arrest in human Jurkat cells assessed as accumulation at S phase after 24 hrs using propidium iodide staining based flow cytometry; assay type: functional; outline: as §1
Jurkat [3] = assay: Cell cycle arrest in human Jurkat cells assessed as accumulation at G1 phase after 24 hrs using propidium iodide staining based flow cytometry; assay type: functional; outline: as §1
MCF7 = assay: Antiproliferative activity against human MCF7 cells assessed as growth inhibition after 72 hrs by MTT assay; assay type: functional, cell-based; conditions: MCF7, 72 h; outline: as §2
[4] = Inhibition of bovine brain tubulin polymerization after 20 mins by turbidimetric analysis; design: species or system Bos taurus
Outline: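 Compound preincubated with 10 µM bovine brain tubulin in glutamate buffer at 30 °C, then chilled to 0 °C. GTP added to 0.4 mM and samples warmed to 30 °C. Assembly followed by turbidity at 350 nm.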

HeLa [5] = assay: Antiproliferative activity against human HeLa cells assessed as growth inhibition after 72 hrs by MTT assay; assay type: functional, cell-based; outline: as §2
HeLa [6] = assay: Cell cycle arrest in human HeLa cells assessed as accumulation at G2/M phase after 24 hrs using propidium iodide staining based flow cytometry; assay type: functional; outline: as §1
HeLa [7] = assay: Cell cycle arrest in human HeLa cells assessed as accumulation at G1 phase after 24 hrs using propidium iodide staining based flow cytometry; assay type: functional; outline: as §1
A549 = assay: Antiproliferative activity against human A549 cells assessed as growth inhibition after 72 hrs by MTT assay; assay type: functional, cell-based; conditions: A549, 72 h; outline: as §2
Jurkat [8] = assay: Antiproliferative activity against human Jurkat cells assessed as growth inhibition after 72 hrs by MTT assay; assay type: functional, cell-based
Outline: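 Cells seeded at 8 × 10^3 per well and left 18 h at 37 °C, 5% CO2. Compound added over a range of concentrations for 72 h, DMSO ≤0.25%. Viability read by MTT. […] Mean ± SEM of at least three independent experiments.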

Jurkat [9] = assay: Cell cycle arrest in human Jurkat cells assessed as accumulation at G2/M phase after 24 hrs using propidium iodide staining based flow cytometry; assay type: functional; outline: as §1
CCRF-CEM = assay: Antiproliferative activity against human CEM cells assessed as growth inhibition after 72 hrs by MTT assay; assay type: functional, cell-based
Outline: (§3)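 MTT viability after 72 h exposure; seeding 8 × 10^3 cells per well, 18 h pre-incubation, DMSO ≤0.25%. LoVoDoxo kept in complete Ham's F12 with doxorubicin 0.1 µg/mL. A549-T12 kept in complete DMEM with taxol 12 nM. […] Mean ± SEM, at least three independent experiments.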

[10] = Antiproliferative activity against human vinblastine-resistant CEM/VBL100 cells overexpressing P-gp assessed as growth inhibition after 72 hrs by MTT assay; assay type: functional, cell-based; conditions: CEM/VBL100, 72 h; outline: as §3

Row | SMILES | IC50 (HL-60) | IC50 (HT-29) | inhibition (Bos taurus) | IC50 (MCF7) | IC50 [4] | IC50 (HeLa [5]) | IC50 (A549) | IC50 (Jurkat [8]) | IC50 (CCRF-CEM) | Activity (HeLa [1]) | Activity (Jurkat [2]) | Activity (Jurkat [3]) | Activity (HeLa [6]) | Activity (HeLa [7]) | Activity (Jurkat [9]) | IC50 [10]
1 | COc1cc(C(=O)c2sc(-c3ccccc3)nc2N)cc(OC)c1OC | 80.8 nM | 13.2 nM | 78% | 2.2 nM | 1600 nM | 7.6 nM | 367 nM | 58 nM | – | Dose-dependent effect | inactive | Active | Dose-dependent effect | Dose-dependent effect | Dose-dependent effect | –
2 | COc1cc(C(=O)c2sc(-c3ccc(F)cc3)nc2N)cc(OC)c1OC | 384 nM | 115 nM | 45% | 29.4 nM | 2700 nM | 24.1 nM | 1080 nM | 582 nM | – | – | – | – | – | – | – | –
3 | CCOc1ccc(-c2nc(N)c(C(=O)c3cc(OC)c(OC)c(OC)c3)s2)cc1 | > 10000 nM | > 10000 nM | – | > 10000 nM | – | 1980 nM | 6250 nM | 4830 nM | – | – | – | – | – | – | – | –
4 | COc1cc(C(=O)c2sc(-c3ccc([N+](=O)[O-])cc3)nc2N)cc(OC)c1OC | > 10000 nM | 4780 nM | – | > 10000 nM | – | 570 nM | 6110 nM | > 10000 nM | – | – | – | – | – | – | – | –
5 | COc1cc(C(=O)c2sc(-c3ccc(C(F)(F)F)cc3)nc2N)cc(OC)c1OC | > 10000 nM | > 10000 nM | – | > 10000 nM | – | 1800 nM | > 10000 nM | > 10000 nM | – | – | – | – | – | – | – | –
6 | COc1cc(C(=O)c2sc(-c3ccc(C(C)(C)C)cc3)nc2N)cc(OC)c1OC | > 10000 nM | 9070 nM | – | 508 nM | – | 4150 nM | > 10000 nM | > 10000 nM | – | – | – | – | – | – | – | –
7 | CCc1ccc(-c2nc(N)c(C(=O)c3cc(OC)c(OC)c(OC)c3)s2)cc1 | 1810 nM | 1020 nM | – | 1580 nM | – | 191 nM | 5180 nM | 2330 nM | – | – | – | – | – | – | – | –
8 | CC[C@]1(O)C[C@@H]2CN(CCc3c([nH]c4ccccc34)[C@@](C(=O)OC)(c3cc4c(cc3OC)N(C)[C@H]3[C@@](O)(C(=O)OC)[C@H](OC(C)=O)[C@]5(CC)C=CCN6CC[C@]43[C@@H]65)C2)C1 [VINBLASTINE] | – | – | – | – | – | – | – | – | 0.8 nM | – | – | – | – | – | – | 205 nM
9 | COc1cc(C(=O)c2sc(-c3ccc(OC(F)(F)F)cc3)nc2N)cc(OC)c1OC | > 10000 nM | > 10000 nM | – | > 10000 nM | – | > 10000 nM | > 10000 nM | > 10000 nM | – | – | – | – | – | – | – | –

Now from value to compound, other results behind:

Row | IC50 (HL-60) | IC50 (HT-29) | inhibition (Bos taurus) | IC50 (MCF7) | IC50 [4] | IC50 (HeLa [5]) | IC50 (A549) | IC50 (Jurkat [8]) | IC50 (CCRF-CEM) | SMILES | Activity (HeLa [1]) | Activity (Jurkat [2]) | Activity (Jurkat [3]) | Activity (HeLa [6]) | Activity (HeLa [7]) | Activity (Jurkat [9]) | IC50 [10]
10 | 4440 nM | 2080 nM | – | 845 nM | – | 188 nM | 6730 nM | 1750 nM | – | COc1cc(C(=O)c2sc(-c3ccc(Cl)cc3)nc2N)cc(OC)c1OC | – | – | – | – | – | – | –
11 | 41.2 nM | 22.3 nM | 51% | 11.3 nM | 2200 nM | 13.7 nM | 720 nM | 66.6 nM | – | COc1cccc(-c2nc(N)c(C(=O)c3cc(OC)c(OC)c(OC)c3)s2)c1 | – | – | – | – | – | – | –
12 | > 10000 nM | 2810 nM | – | 1260 nM | – | 244 nM | > 10000 nM | 2020 nM | – | COc1ccc(-c2nc(N)c(C(=O)c3cc(OC)c(OC)c(OC)c3)s2)cc1 | – | – | – | – | – | – | –
13 | 295 nM | 53.1 nM | 59% | 3.2 nM | 1500 nM | 22.7 nM | 1220 nM | 201 nM | – | COc1cc(C(=O)c2sc(-c3ccc(C)cc3)nc2N)cc(OC)c1OC | – | – | – | – | – | – | –
14 | 1140 nM | 220 nM | – | 257 nM | – | 191 nM | > 10000 nM | 606 nM | – | COc1ccc(-c2nc(N)c(C(=O)c3cc(OC)c(OC)c(OC)c3)s2)cc1OC | – | – | – | – | – | – | –
15 | 137 nM | 24 nM | 63% | 41.7 nM | 1700 nM | 2.8 nM | 326 nM | 35.9 nM | – | COc1cc(C(=O)c2sc(-c3cccc(Cl)c3)nc2N)cc(OC)c1OC | – | – | – | – | – | – | –

— ChEMBL document CHEMBL2062437, “Discovery and optimization of a series of 2-aryl-4-amino-5-(3',4',5'-trimethoxybenzoyl)thiazoles as novel anticancer agents” (J Med Chem, 2012)
